Measured values taken from ChEMBL document CHEMBL5257087, “Anti-inflammatory Activity of Tanshinone-Related Diterpenes from Perovskia artemisioides Roots” (2023).
Calls of active or inactive are those of the source. The calls are words filed in the database; no cut-off is given here.

Tests used:
[1] = system: J774.A1; test: Antiinflammatory activity in mouse J774.A1 macrophages assessed as inhibition of LPS-induced NO production at 12.5 to 50 uM preincubated for 1 hr followed by LPS stimulation and measured after 24 hrs by griess reagent based assay; assay type: functional, cell-based; conditions: dose 12.5-50 µM, time 25.0 hrs
Outline: (§1)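 Macrophages adhered 3 h at 5 × 10^4 cells/well, then were exposed to compound (50–12.5 μM) for 1 h before E. coli LPS (10 μg/mL) was added. After 24 h, nitrite in the medium was reacted with Griess reagent for 10 min at room temperature and absorbance read at 550 nm. Values are in μM from a sodium nitrite standard curve. L-NAME (1 μM) served as reference. Data are mean ± SEM, n ≥ 3, triplicate.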

[2] = system: J774.A1; test: Antiinflammatory activity in mouse J774.A1 macrophages assessed as inhibition of LPS-induced iNOS expression at 12.5 to 50 uM preincubated for 1 hr followed by LPS stimulation and measured after 24 hrs by cytofluorimetry analysis; assay type: functional, cell-based; conditions: dose 12.5-50 µM, time 25.0 hrs
Outline: (§2)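 J774A.1 cells plated at 5 × 10^4 cells/well and allowed to adhere 3 h at 37 °C. Compounds were added 1 h before and then together with E. coli LPS (10 μg/mL) for 24 h. Cells were fixed and permeabilized, then stained with anti-iNOS or anti-COX-2 and a secondary antibody. Read as mean fluorescence intensity by flow cytometry. Indomethacin (1 μM) served as positive control. At least three independent experiments, each in triplicate.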

[3] = system: J774.A1; test: Antiinflammatory activity in mouse J774.A1 macrophages assessed as inhibition of LPS-induced COX2 expression at 12.5 to 50 uM preincubated for 1 hr followed by LPS stimulation and measured after 24 hrs by cytofluorimetry analysis; assay type: functional, cell-based; conditions: dose 12.5-50 µM, time 25.0 hrs; outline: as §2
[4] = system: J774.A1; test: Antiproliferative activity against mouse J774.A1 cells assessed as reduction in cell viability at 100 uM incubated for 24 hrs by MTT assay; assay type: functional, cell-based
Outline: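 J774A.1 cells at 5 × 10^4 cells/well adhered 3 h, then were incubated 24 h with compound serial dilutions (100–12.5 μM). MTT (5 mg/mL stock) was added for 3 h, formazan dissolved in DMSO, and OD read at 570 nm. The value is the % dead cells, 100 − [(OD treated/OD control) × 100]. 6-Mercaptopurine (1 μM) was the reference. At least three experiments, each in triplicate.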

[5] = system: J774.A1; test: Antiinflammatory activity in mouse J774.A1 macrophages assessed as inhibition of LPS-induced NO production at 1 uM preincubated for 1 hr followed by LPS stimulation and measured after 24 hrs by griess reagent based assay; assay type: functional; conditions: time 25 hrs
Outline: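 Murine J774A.1 cells (DMEM, 10% FBS) were plated at 5 × 10^4 cells/well and allowed to adhere for 3 h at 37 °C in 5% CO2. They were exposed to the agent in fresh medium for 1 h, then to E. coli LPS at 10 µg/mL for 24 h. Medium nitrite was measured with Griess reagent (10 min, room temperature, A550) and converted to µM against a sodium nitrite standard. Means ± SEM, ≥3 independent experiments, each in triplicate.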

[6] = system: J774.A1; test: Antiinflammatory activity in mouse J774.A1 macrophages assessed as inhibition of LPS-induced iNOS expression at 1 uM preincubated for 1 hr followed by LPS stimulation and measured after 24 hrs by cytofluorimetry analysis; assay type: functional; conditions: time 25 hrs
Outline: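 J774A.1 cells were plated at 5 × 10^4 cells/well and allowed to adhere for 3 h. The agent was added 1 h before LPS (10 µg/mL) and kept during stimulation; cells were harvested after 24 h. Cells were washed in PBS, fixed for 20 min and permeabilized for 30 min. Anti-iNOS primary and secondary antibodies were each applied for 30 min. Read-out was flow-cytometric mean fluorescence intensity versus LPS alone. Means ± SEM, ≥3 independent experiments, each in triplicate.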

[7] = system: J774.A1; test: Antiinflammatory activity in mouse J774.A1 macrophages assessed as inhibition of LPS-induced COX2 expression at 1 uM preincubated for 1 hr followed by LPS stimulation and measured after 24 hrs by cytofluorimetry analysis; assay type: functional; conditions: time 25 hrs; outline: as §2
[8] = system: J774.A1; test: Antiinflammatory activity in mouse J774.A1 macrophages assessed as reduction in LPS-induced nitrite production at 12.5 to 50 uM preincubated for 1 hr followed by LPS stimulation and measured after 24 hrs by griess reagent based assay; assay type: functional, cell-based; conditions: dose 12.5-50 µM, time 25.0 hrs; outline: as §1
[9] = system: J774.A1; test: Antioxidant activity in mouse J774.A1 macrophages assessed as inhibition of LPS-induced nitrotyrosine formation at 12.5 to 50 uM preincubated for 1 hr followed by LPS stimulation and measured after 24 hrs by cytofluorimetry analysis; assay type: functional, cell-based; conditions: dose 12.5-50 µM, time 25.0 hrs
Outline: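 Cells were pretreated 1 h with compound (50–12.5 μM), then LPS (10 μg/mL) was added for 24 h. Cells were harvested, PBS-washed, fixed 20 min and permeabilized 30 min. They were stained 30 min with rabbit anti-nitrotyrosine, then 30 min with secondary antibody. Mean fluorescence intensity was read by flow cytometry. L-NAME and indomethacin (1 μM each) were positive controls. Mean ± SEM of at least three experiments, each in triplicate.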

[10] = system: J774.A1; test: Antioxidant activity in mouse J774.A1 macrophages assessed as inhibition of LPS-induced intracellular ROS production at 12.5 to 50 uM preincubated for 1 hr followed by LPS stimulation and measured after 24 hrs by DCFH2-DA probe based fluorescence analysis; assay type: functional, cell-based; conditions: dose 12.5-50 µM, time 25.0 hrs
Outline: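 Macrophages (J774A.1, 5 × 10^4 cells/well, 3 h adherence) were given the compound (50–12.5 µM) 1 h before and during LPS (10 µg/mL). After 24 h cells were collected and washed twice in PBS, then loaded with 10 µM H2DCF-DA in PBS at 37 °C for 15 min. DCF fluorescence was read by flow cytometry as mean fluorescence intensity versus LPS alone. Means ± SEM, ≥3 independent experiments, each in triplicate.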

[11] = system: J774.A1; test: Antioxidant activity in mouse J774.A1 macrophages assessed as inhibition of LPS-induced nitrotyrosine formation at 25 to 50 uM preincubated for 1 hr followed by LPS stimulation and measured after 24 hrs by cytofluorimetry analysis; assay type: functional, cell-based; conditions: dose 25-50 µM, time 25.0 hrs
Outline: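 J774A.1 cells (5 × 10^4 cells/well, 3 h adherence) were pretreated with compound (50–12.5 µM) for 1 h, then LPS (10 µg/mL) was added. After 24 h cells were PBS-washed, fixed for 20 min and permeabilized for 30 min. Rabbit anti-nitrotyrosine and secondary antibody were each applied for 30 min. Read-out was flow-cytometric mean fluorescence intensity versus LPS alone. Means ± SEM, ≥3 independent experiments, each in triplicate.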

Row | SMILES | inhibition [1] | inhibition [2] | inhibition [3] | Activity [4] | further results
1 | CC(C)/C(=C/c1ccc2c3c1C(=O)O[C@H]3CCC2(C)C)C(=O)O | Active | Active | Active | – | –
2 | CC(C)c1cc2ccc3c(c2oc1=O)CCCC3(C)C | – | – | – | Active | –
3 | COC(=O)[C@@H](N)CCCNC(=N)N[N+](=O)[O-] | – | – | – | – | inhibition at 1 µM [5]: 51.2%; inhibition at 1 µM [6]: 47.1%
4 | C[C@H]1CO[C@]2(C1)OC(=O)c1cc3c(cc12)CC(C)(C)CC3 | – | – | – | Active | –
5 | CC(C)c1cc2c(cc1O)[C@@]1(CO)CCCC(C)(C)[C@@H]1CC2 | Active | Active | Active | Active | –
6 | CC(C)C1=CC2=C(C(=O)C1=O)[C@@]1(C)CCCC(C)(C)C1C[C@@H]2O (stereo not given in full) | – | – | – | Active | –
7 | COc1ccc2c(c1)c(CC(=O)O)c(C)n2C(=O)c1ccc(Cl)cc1 [INDOMETHACIN] | – | – | – | – | inhibition at 1 µM [7]: 47.8%
8 | Cc1coc2c1C(=O)C(=O)c1c-2ccc2c1C(=O)CCC2(C)C | Active | Active | Active | – | Activity [8]: Active; inhibition [9]: Active; inhibition [10]: Active
9 | CC(C)c1cc2c(cc1O)[C@@]1(C)CCCC(C)(C)C1=C(O)C2=O | Active | Active | Active | Active | –
10 | C[C@H]1COC2=C1C(=O)C(=O)c1c2ccc2c1CCCC2(C)C | Active | Active | Active | Active | inhibition [11]: Active; inhibition [10]: Active
11 | COC(=O)/C(=C\c1ccc2c3c1C(=O)O[C@H]3CCC2(C)C)C(C)C | Active | Active | Active | Active | –
12 | Cc1cc2ccc3c(c2cc(O)c1=O)CCCC3(C)C | – | – | – | Active | –
13 | CC(C)c1cc2ccc3c(c2c(O)c1O)C(=O)CCC3(C)C | – | – | – | Active | –
